Assay results reported in ChEMBL document CHEMBL5143543, “Synthesis and evaluation of enantiomers of hydroxychloroquine against SARS-CoV-2 in vitro” (Bioorg Med Chem, 2022).
Activity calls are given as the source filed them. The calls are words filed in the database; no cut-off is given here.

Legend:
[1] = system: SARS-CoV-2; assay: Antiviral activity against SARS-CoV-2 infected in Vero E6 cells assessed as virus-induced cytopathic effect at 5 uM measured after 48 hrs by CCK-8 assay; type: functional, organism-based; settings: Severe acute respiratory syndrome coronavirus 2
[2] = system: SARS-CoV-2; assay: Antiviral activity against SARS-CoV-2 infected in Vero E6 cells assessed as viral RNA level measured after 48 hrs by RT-PCR analysis; type: functional, organism-based; settings: Severe acute respiratory syndrome coronavirus 2, Vero C1008, 48 h
[3] = system: SARS-CoV-2; assay: Antiviral activity against SARS-CoV-2 infected in Vero E6 cells assessed as virus-induced cytopathic effect at 40 uM measured after 48 hrs by CCK-8 assay; type: functional, organism-based; settings: Severe acute respiratory syndrome coronavirus 2
[4] = Toxicity in mouse assessed as death at 230 mg/kg, po measured after 12 days; type: organism-based; settings: in vivo, 288 h, time 12 day
Summary of the method: (§1)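 Male and female mice (25 g; n = 8 per group; vehicle-control and test groups) were fasted overnight. Compounds were given as sulfate salts in physiological saline, intragastrically at 230 mg/kg twice a day; controls received saline. Survival was followed by day post dosing, in a double-dose acute toxicity assay.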

[5] = Toxicity in mouse assessed as death at 230 mg/kg, po measured after 7 days; type: organism-based; settings: in vivo, 168 h, time 7 day; summary of the method: as §1
[6] = Toxicity in mouse assessed as death at 230 mg/kg, po measured after 9 days; type: organism-based; settings: in vivo, 216 h, time 9 day; summary of the method: as §1

Q: With CCC(CC)COC(=O)[C@H](C)N[P@](=O)(OC[C@H]1O[C@@](C#N)(c2ccc3c(N)ncnn23)[C@H](O)[C@@H]1O)Oc1ccccc1 as the compound, how does the Activity [1] read?
A: Active

Q: For CCN(CCO)CCC[C@H](C)Nc1ccnc2cc(Cl)ccc12.O=S(=O)(O)O, which EC50 [2] is on record?
A: 3.05 µM

Q: What about the Activity [3] of the same compound?
A: Active

Q: What about the Activity [4] of the same compound?
A: Non-Toxic

Q: Which EC50 [2] does the source give for CCN(CCO)CCCC(C)Nc1ccnc2cc(Cl)ccc12.O=S(=O)(O)O (racemic) [HYDROXYCHLOROQUINE SULFATE] here?
A: 5.09 µM

Q: What about the Activity [3] of the same compound?
A: Active

Q: What about the Activity [5] of the same compound?
A: Toxic

Q: What does the source list for CCN(CCO)CCC[C@@H](C)Nc1ccnc2cc(Cl)ccc12.O=S(=O)(O)O?
A: Activity [6]: Toxic; EC50 [2]: 5.38 µM; Activity [3]: Active
